Common to all, as to settings: stereoisomer not certain
Experiment [1] addresses T1, UniProt Q8VG27.
T1 sequence (whole entry): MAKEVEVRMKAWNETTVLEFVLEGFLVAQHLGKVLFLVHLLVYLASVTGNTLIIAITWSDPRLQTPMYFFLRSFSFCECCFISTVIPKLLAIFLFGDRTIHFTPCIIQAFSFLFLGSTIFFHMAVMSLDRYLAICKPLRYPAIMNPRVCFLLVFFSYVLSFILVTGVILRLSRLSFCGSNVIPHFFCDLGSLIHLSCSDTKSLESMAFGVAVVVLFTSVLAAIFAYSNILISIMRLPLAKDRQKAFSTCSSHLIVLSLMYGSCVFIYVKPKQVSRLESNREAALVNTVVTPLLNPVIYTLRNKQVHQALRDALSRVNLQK
The procedure, abridged:
(§1)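 Each entry records the cell line, G-protein, co-transfected protein and tags used. Methods varied with the source, often transient luciferase assays in mammalian cell lines. A receptor–molecule pair is called responsive (active) if the original authors judged its signal statistically different from baseline and non-responsive (inactive) otherwise.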

Experiment [2] concerns the target T2, UniProt Q8VG53.
T2 sequence (whole entry): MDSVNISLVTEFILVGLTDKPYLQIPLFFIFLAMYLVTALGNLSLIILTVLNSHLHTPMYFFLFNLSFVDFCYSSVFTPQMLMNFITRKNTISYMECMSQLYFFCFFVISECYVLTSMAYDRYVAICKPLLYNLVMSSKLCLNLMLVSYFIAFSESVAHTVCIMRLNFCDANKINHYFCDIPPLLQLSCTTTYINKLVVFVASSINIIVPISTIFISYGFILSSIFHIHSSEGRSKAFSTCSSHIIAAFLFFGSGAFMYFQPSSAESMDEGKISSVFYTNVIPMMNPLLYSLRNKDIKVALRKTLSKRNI
The procedure, abridged:
as §1

Experiment [3] has as its target T3, UniProt Q8VG64.
T3 sequence (whole entry): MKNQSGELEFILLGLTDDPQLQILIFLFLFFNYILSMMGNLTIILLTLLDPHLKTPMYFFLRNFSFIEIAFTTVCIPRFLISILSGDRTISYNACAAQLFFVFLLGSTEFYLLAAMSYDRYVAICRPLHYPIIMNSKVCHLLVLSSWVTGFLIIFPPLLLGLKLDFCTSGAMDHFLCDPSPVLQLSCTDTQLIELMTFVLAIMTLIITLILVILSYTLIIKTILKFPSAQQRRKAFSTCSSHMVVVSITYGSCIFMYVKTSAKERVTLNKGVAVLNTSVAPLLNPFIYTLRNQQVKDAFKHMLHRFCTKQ
Summed up: as §1

Experiment [4] concerns the target T4, UniProt Q8VGB9.
T4 sequence (whole entry): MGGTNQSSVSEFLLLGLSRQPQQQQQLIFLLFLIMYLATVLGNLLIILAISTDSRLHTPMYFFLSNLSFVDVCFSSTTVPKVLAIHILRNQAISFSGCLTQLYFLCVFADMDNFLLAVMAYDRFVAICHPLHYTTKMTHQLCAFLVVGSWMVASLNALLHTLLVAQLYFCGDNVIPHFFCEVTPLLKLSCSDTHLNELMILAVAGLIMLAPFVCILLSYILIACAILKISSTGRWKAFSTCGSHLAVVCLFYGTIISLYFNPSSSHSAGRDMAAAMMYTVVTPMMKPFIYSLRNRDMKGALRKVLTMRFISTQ
The procedure, abridged: as §1

Experiment [5] concerns the target T5, UniProt Q8VG49.
T5 sequence (whole entry): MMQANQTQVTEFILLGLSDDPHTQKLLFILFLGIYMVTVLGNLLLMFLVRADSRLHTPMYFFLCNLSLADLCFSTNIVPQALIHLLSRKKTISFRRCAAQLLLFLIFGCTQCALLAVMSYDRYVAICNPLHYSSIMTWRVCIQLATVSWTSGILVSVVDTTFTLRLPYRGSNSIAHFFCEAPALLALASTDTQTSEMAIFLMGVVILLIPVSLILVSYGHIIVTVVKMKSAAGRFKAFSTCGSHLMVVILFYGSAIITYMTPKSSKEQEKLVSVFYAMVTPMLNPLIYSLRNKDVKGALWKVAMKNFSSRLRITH
The procedure, abridged: as §1

For experiment [6], the target named is T6, UniProt Q8VG77.
T6 sequence (whole entry): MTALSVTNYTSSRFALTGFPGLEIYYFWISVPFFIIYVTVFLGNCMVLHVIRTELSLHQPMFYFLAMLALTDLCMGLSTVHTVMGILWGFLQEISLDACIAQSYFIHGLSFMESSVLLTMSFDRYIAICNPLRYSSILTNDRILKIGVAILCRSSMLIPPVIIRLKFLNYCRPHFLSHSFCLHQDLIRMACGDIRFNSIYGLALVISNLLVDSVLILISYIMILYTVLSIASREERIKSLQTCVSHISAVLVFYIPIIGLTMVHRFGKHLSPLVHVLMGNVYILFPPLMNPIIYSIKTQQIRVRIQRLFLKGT
Summed up: as §1

In experiment [7] the target is T7, UniProt Q8VG96.
T7 sequence (whole entry): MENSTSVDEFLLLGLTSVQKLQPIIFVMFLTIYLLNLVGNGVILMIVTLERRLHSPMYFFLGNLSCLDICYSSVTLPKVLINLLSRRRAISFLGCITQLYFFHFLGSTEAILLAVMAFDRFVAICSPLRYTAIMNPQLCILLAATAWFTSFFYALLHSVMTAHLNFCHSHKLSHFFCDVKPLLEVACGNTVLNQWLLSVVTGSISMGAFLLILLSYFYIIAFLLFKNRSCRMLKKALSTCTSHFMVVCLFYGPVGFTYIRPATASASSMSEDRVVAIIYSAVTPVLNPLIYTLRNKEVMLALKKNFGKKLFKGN
Summed up: as §1

Each structure is given as a SMILES string.

For `CC(CC=O)CCCC(C)(C)O` (configuration not stated), the “odorant receptor agonist call” value in experiment [1], in experiment [2], in experiment [3] and in experiment [4] was “inactive” in each case.

With `CC1(C)CC(=O)CC(=O)C1`, the “odorant receptor agonist call” value in experiment [1], in experiment [2], in experiment [3] and in experiment [4] was “inactive” each time.

Take `Cc1ccc(OC(=O)C(C)C)cc1`: the “odorant receptor agonist call” value in experiment [1], in experiment [2], in experiment [3] and in experiment [4] was “inactive” in each case.

For `Cc1ccc2c(c1)OCC(=O)CO2`, the “odorant receptor agonist call” value in experiment [1], in experiment [2], in experiment [3] and in experiment [4] was “inactive” each time.

With `Cc1ccc(C(C)C)c(O)c1`, the “odorant receptor agonist call” value in experiment [1], in experiment [2], in experiment [3] and in experiment [4] was “inactive” in each case.

Regarding `CCCCCOC(=O)CC`, the “odorant receptor agonist call” value in experiment [1], in experiment [2], in experiment [3] and in experiment [4] was “inactive” each time.

For `COC(OC)c1ccccc1`, the “odorant receptor agonist call” value in experiment [1], in experiment [2], in experiment [3] and in experiment [4] was “inactive” throughout.

Regarding `O=C1CCOc2ccccc21`, the “odorant receptor agonist call” value in experiment [1], in experiment [5], in experiment [2], in experiment [3], in experiment [6] and in experiment [7] was “inactive” in each case. Also, in experiment [4], the “odorant receptor agonist call” value was “inactive”.

For the molecule `CC=Cc1ccc(OC)cc1`, the “odorant receptor agonist call” value in experiment [1], in experiment [2], in experiment [3] and in experiment [4] was “inactive” each time.

For the molecule `Cc1occc1SSc1ccoc1C`, the “odorant receptor agonist call” value in experiment [1], in experiment [2], in experiment [3] and in experiment [4] was “inactive” throughout.

For the molecule `CCc1ccccc1O`, the “odorant receptor agonist call” value in experiment [1], in experiment [2], in experiment [3] and in experiment [4] was “inactive” throughout.

For `CCCCCCCCS`, the “odorant receptor agonist call” value in experiment [1], in experiment [5], in experiment [2], in experiment [3], in experiment [6] and in experiment [7] was “inactive” each time. The “odorant receptor agonist call” value in experiment [4] was “inactive”.

With `CCCCCOC(=O)CCC`, the “odorant receptor agonist call” value in experiment [1], in experiment [2], in experiment [3] and in experiment [4] was “inactive” throughout.

With `CCOC(=O)CC(C)C`, the “odorant receptor agonist call” value in experiment [1], in experiment [2], in experiment [3] and in experiment [4] was “inactive” in each case.

`COc1nccnc1C(C)C`: the “odorant receptor agonist call” value in experiment [1], in experiment [2], in experiment [3] and in experiment [4] was “inactive” throughout.

Take `CC(=O)Oc1ccccc1`: the “odorant receptor agonist call” value in experiment [1], in experiment [5], in experiment [2], in experiment [3], in experiment [6] and in experiment [4] was “inactive” throughout. Moreover, in experiment [7], the “odorant receptor agonist call” value is “active”.

Turning to `CCCCCC=CCCC=O`, the “odorant receptor agonist call” value in experiment [1], in experiment [2], in experiment [3] and in experiment [4] was “inactive” in each case.

The values are drawn from the M2OR odorant receptor database.
